In ChEMBL document CHEMBL1144932, “Design, synthesis, and biological properties of new bis(acridine-4-carboxamides) as anticancer agents” (J Med Chem, 2003):

Tests used:
Homo sapiens [1] = species on record: Homo sapiens; assay: In vitro cytotoxic activity against human colon adenocarcinoma (HT-29).; assay type: functional
Outline: (§1)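 HT29 cells were seeded at 2.5 × 10^4 cells/mL of medium and drug solutions were added. Exposure lasted 144 h. IC50 is the drug concentration inhibiting cell growth by 50%. Assays were run in triplicate.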

[2] = Apparent equilibrium constant for DNA binding (G-C); assay type: ADME
Outline: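 Ethidium displacement at pH 7.0 in buffer of 10 mM Na2HPO4, 10 mM NaH2PO4, 1 mM EDTA with 1.26 μM ethidium bromide and 1 μM CT-DNA, [poly(dA-dT)]2 or [poly(dG-dC)]2. Drug stock (~5 mM in DMSO) added serially. Fluorescence read at 20 °C, excitation 546 nm, emission 595 nm. C50 is the mean of three determinations. Kapp = 1.26/C50 × 10^7.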

786-0 [3] = assay: Percent growth of renal 786-0 cell line at compound concentration 10e-6 was determined; assay type: functional, Homo sapiens
Outline: (§2)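 Cells in the NCI panel were exposed for 48 h to 10^-8, 10^-6 and 10^-4 or 10^-5 M drug. Growth is given as percent of untreated control (100%). Negative values are the percent of cells killed relative to the initial cell number.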

RPMI-8226 [4] = assay: Percent growth of leukemia RPMI-8226 cell line at compound concentration 10e-6 was determined; assay type: functional, Homo sapiens; outline: as §2
OVCAR-4 [5] = assay: Percent growth of ovarian OVCAR-4 cell line at compound concentration 10e-8 was determined; assay type: functional, Homo sapiens; outline: as §2
786-0 [6] = assay: Percent growth of renal 786-0 cell line at compound concentration 10e-8 was determined; assay type: functional, Homo sapiens; outline: as §2
HCT-116 [7] = assay: Percent growth of colon HCT116 cell line at compound concentration 10e-6 was determined; assay type: functional, Homo sapiens; outline: as §2
HCT-116 [8] = assay: Percent growth of colon HCT116 cell line at compound concentration 10e-8 was determined; assay type: functional, Homo sapiens; outline: as §2
SNB-19 [9] = assay: Percent growth of CNS SNB-19 cell line at compound concentration 10e-8 was determined; assay type: functional, Homo sapiens; outline: as §2
NCI-H460 [10] = assay: Percent growth of lung-NSC NCI-H460 cell line at compound concentration 10e-6 was determined; assay type: functional, Homo sapiens; outline: as §2
DU-145 [11] = assay: Percent growth of prostate DU-145 cell line at compound concentration 10e-5 was determined; assay type: functional, Homo sapiens; outline: as §2
DU-145 [12] = assay: Percent growth of prostate DU-145 cell line at compound concentration 10e-8 was determined; assay type: functional, Homo sapiens; outline: as §2
RPMI-8226 [13] = assay: Percent growth of leukemia RPMI-8226 cell line at compound concentration 10e-8 was determined; assay type: functional, Homo sapiens; outline: as §2
OVCAR-4 [14] = assay: Percent growth of ovarian OVCAR-4 cell line at compound concentration 10e-6 was determined; assay type: functional, Homo sapiens; outline: as §2
LOX IMVI [15] = assay: Percent growth of melanoma LOX IMVI cell line at compound concentration 10e-6 was determined; assay type: functional, Homo sapiens; outline: as §2
MCF7 [16] = assay: Percent growth of breast MCF-7 cell line at compound concentration 10e-8 was determined; assay type: functional, Homo sapiens; outline: as §2
RPMI-8226 [17] = assay: Percent growth of leukemia RPMI-8226 cell line at compound concentration 10e-5 was determined; assay type: functional, Homo sapiens; outline: as §2
SNB-19 [18] = assay: Percent growth of CNS SNB-19 cell line at compound concentration 10e-6 was determined; assay type: functional, Homo sapiens; outline: as §2
MCF7 [19] = assay: Percent growth of breast MCF-7 cell line at compound concentration 10e-6 was determined; assay type: functional, Homo sapiens; outline: as §2
NCI-H460 [20] = assay: Percent growth of lung-NSC NCI-H460 cell line at compound concentration 10e-8 was determined; assay type: functional, Homo sapiens; outline: as §2
MCF7 [21] = assay: Percent growth of breast MCF-7 cell line at compound concentration 10e-5 was determined; assay type: functional, Homo sapiens; outline: as §2
LOX IMVI [22] = assay: Percent growth of melanoma LOX IMVI cell line at compound concentration 10e-5 was determined; assay type: functional, Homo sapiens; outline: as §2
DU-145 [23] = assay: Percent growth of prostate DU-145 cell line at compound concentration 10e-6 was determined; assay type: functional, Homo sapiens; outline: as §2
SNB-19 [24] = assay: Percent growth of CNS SNB-19 cell line at compound concentration 10e-5 was determined; assay type: functional, Homo sapiens; outline: as §2
NCI-H460 [25] = assay: Percent growth of lung-NSC NCI-H460 cell line at compound concentration 10e-5 was determined; assay type: functional, Homo sapiens; outline: as §2
786-0 [26] = assay: Percent growth of renal 786-0 cell line at compound concentration 10e-5 was determined; assay type: functional, Homo sapiens; outline: as §2
HCT-116 [27] = assay: Percent growth of colon HCT116 cell line at compound concentration 10e-5 was determined; assay type: functional, Homo sapiens; outline: as §2
LOX IMVI [28] = assay: Percent growth of melanoma LOX IMVI cell line at compound concentration 10e-8 was determined; assay type: functional, Homo sapiens; outline: as §2
OVCAR-4 [29] = assay: Percent growth of ovarian OVCAR-4 cell line at compound concentration 10e-5 was determined; assay type: functional, Homo sapiens; outline: as §2
Homo sapiens [30] = species on record: Homo sapiens; assay: In vitro cytotoxic activity against human colon adenocarcinoma (HT-29); assay type: functional; outline: as §1

In the case of `CN(C)CCNC(=O)c1ccc(NCCN(C)C)c2c(O)c3cc(O)ccc3nc12`, the IC50 (Homo sapiens [1]) is reported as 2000 nM.

Work on `CN(C)CCNC(=O)c1ccc(NCCN(C)CCNc2ccc(C(=O)NCCN(C)C)c3nc4ccccc4cc23)c2cc3ccccc3nc12` yielded a K app [2] of 7.2e+06 M⁻¹ and an IC50 (Homo sapiens [1]) of 470 nM.

For `CN(C)CCNC(=O)c1ccc(NCCN(C)CCNc2ccc(C(=O)NCCN(C)C)c3nc4ccc(O)cc4c(O)c23)c2c(O)c3cc(O)ccc3nc12`, the K app [2] was 1.4e+07 M⁻¹ and the IC50 (Homo sapiens [1]) was greater than 10000 nM.

Compound `COc1ccc2nc3c(C(=O)NCCN(C)C)ccc(NCCCN(C)CCCNc4ccc(C(=O)NCCN(C)C)c5nc6ccc(OC)cc6c(O)c45)c3c(O)c2c1` has a K app [2] of 1.4e+08 M⁻¹ and an IC50 (Homo sapiens [1]) of 39 nM.

Work on `CN(C)CCNC(=O)c1ccc(NCCN(C)C)c2cc3ccccc3nc12` yielded a K app [2] of 2.3e+08 M⁻¹ and an IC50 (Homo sapiens [1]) of 7 nM.

`CN(C)CCNC(=O)c1ccc(NCCCN(C)CCCNc2ccc(C(=O)NCCN(C)C)c3nc4ccc([N+](=O)[O-])cc4c(O)c23)c2c(O)c3cc([N+](=O)[O-])ccc3nc12` gave a K app [2] of 2.3e+08 M⁻¹, a Growth (786-0 [3]) of 6% and a Growth (RPMI-8226 [4]) of -44%. It also gave a Growth (OVCAR-4 [5]) of 67%, a Growth (786-0 [6]) of 41% and a Growth (HCT-116 [7]) of -5%. It also gave a Growth (HCT-116 [8]) of 31%, a Growth (SNB-19 [9]) of 42% and a Growth (NCI-H460 [10]) of -31%. The Growth (DU-145 [11]) was -93%, the Growth (DU-145 [12]) was 55% and the Growth (RPMI-8226 [13]) was 12%. It also gave a Growth (OVCAR-4 [14]) of 16%, a Growth (LOX IMVI [15]) of -40% and a Growth (MCF7 [16]) of 26%. It also gave a Growth (RPMI-8226 [17]) of -58%, a Growth (SNB-19 [18]) of -7% and an IC50 (Homo sapiens [1]) of less than 0.1 nM. For the same compound, the Growth (MCF7 [19]) was 0%, the Growth (NCI-H460 [20]) was 28% and the Growth (MCF7 [21]) was -86%. It also gave a Growth (LOX IMVI [22]) of -93%, a Growth (DU-145 [23]) of -2% and a Growth (SNB-19 [24]) of -96%. For the same compound, the Growth (NCI-H460 [25]) was -95%, the Growth (786-0 [26]) was -95% and the Growth (HCT-116 [27]) was -94%. For the same compound, the Growth (LOX IMVI [28]) was 28% and the Growth (OVCAR-4 [29]) was -72%.

`CN(C)CCNC(=O)c1ccc(NCCN(C)C)c2c(=O)c3ccccc3[nH]c12` showed an IC50 (Homo sapiens [1]) of 94 nM.

In the case of `COc1ccc2nc3c(C(=O)NCCN(C)C)ccc(NCCN(C)C)c3c(O)c2c1`, the IC50 (Homo sapiens [30]) is reported as 500 nM.

`CN(C)CCNc1ccc(C(=O)NCCN(C)CCNC(=O)c2ccc(NCCN(C)C)c3c(O)c4ccccc4nc23)c2nc3ccccc3c(O)c12` gave an IC50 (Homo sapiens [1]) of 480 nM.

For `CN(C)CCNc1ccc(C(=O)NCCN(C)CCN(C)CCNC(=O)c2ccc(NCCN(C)C)c3c(O)c4ccccc4nc23)c2nc3ccccc3c(O)c12`, the IC50 (Homo sapiens [1]) was 290 nM.

In the case of `CN(C)CCNc1ccc(C(=O)NCCCNC(=O)c2ccc(NCCN(C)C)c3c(O)c4ccccc4nc23)c2nc3ccccc3c(O)c12`, the IC50 (Homo sapiens [1]) is reported as greater than 10000 nM.

`CN(CCCNC(=O)c1ccc(Cl)c2c(O)c3ccccc3nc12)CCCNC(=O)c1ccc(Cl)c2c(O)c3ccccc3nc12` showed an IC50 (Homo sapiens [1]) of 340 nM.

`CN(C)CCNc1ccc(C(=O)NCCCN(C)CCCNC(=O)c2ccc(NCCN(C)C)c3c(O)c4cc(O)ccc4nc23)c2nc3ccc(O)cc3c(O)c12` gave an IC50 (Homo sapiens [1]) of 800 nM.
